# Measured values of several laboratories.
# Protocols differ between the studies behind these lines.
Structure (SMILES),test system,conditions,Cmax
CCOC(=O)[C@@]12C[C@@H]1[C@@H](n1ccc3c(NC)nc(C#Cc4ccc(Cl)s4)nc31)[C@H](O)[C@@H]2O,"male Sprague-Dawley rat, plasma","oral, 10 mg/kg",192 ng/mL
O=C1N(Cc2ccccc2Cl)c2ccccc2C12NN=C(c1ccccc1)S2 (centres unmarked),"Sprague-Dawley rat, plasma","oral, 40 mg/kg",1190 ng/mL
CCc1cc(C(=O)NC)c2nccc(N3CCc4c(cc(Cn5ccnc5)cc4-c4cn(C)nc4C(F)(F)F)C3=O)c2c1,"male Sprague-Dawley rat, plasma","oral, 100 mg/kg, single dose",10100 ng/mL
O=C(Nc1cc(F)c(F)c(F)c1)c1ccc(F)c(S(=O)(=O)NCc2cccc(B(O)O)c2)c1,"male Sprague-Dawley rat, plasma","intravenous, 2 mg/kg",460 ng/mL
CCc1cc(OC)c2nccc(N3CCc4c(cc(Cn5ccnc5)cc4-c4cn(C)nc4C(F)(F)F)C3=O)c2c1,"male Sprague-Dawley rat, plasma","oral, 50 mg/kg",2700 ng/mL
N#Cc1ccc(Nc2nc(N)cc(Oc3c(F)cc(-c4ccc(C#N)cc4)cc3F)n2)cc1,"Sprague-Dawley rat, plasma","intravenous, 1 mg/kg",251 ng/mL
COc1cc2c3c(n(CCCN4CCOCC4)c(=O)c2cc1OC)-c1cc2c(cc1C3=O)OCO2,"female Fischer 344 rat, plasma","intravenous, 24 mg/m², single dose",568 ng/mL
Cl.Clc1ccc2c(c1)nc(N1CCNCC1)n2Cc1ccccc1,"rat, plasma","oral, 5 mg/kg",800 nM
COc1ccc(C(C)=O)c(O)c1,"male Sprague-Dawley rat, plasma","oral, 100 mg/kg",8460 ng/mL
COCc1nn(Cc2ccc(Cn3ccccc3=O)cc2)cc1C(=O)NCc1nccc(OC)c1C,"male Sprague-Dawley rat, plasma","oral, 10 mg/kg",1020 ng/mL
Oc1c(Br)cc(Cl)c2cccnc12,"Sprague-Dawley rat, plasma","oral, 20 mg/kg",1700 ng/mL
CC(C)OC(=O)NC1CCN(Cc2cc(Cl)c3cccnc3c2O)CC1,"rat, blood","intraperitoneal, 30 mg/kg",200 nM
Cc1noc(-c2cc3cc(-c4nc(C(=O)NCc5ccncc5)[nH]c4C)ccc3[nH]2)n1,"Sprague-Dawley rat, plasma","oral, 10 mg/kg, suspension",2200 nM
COCc1nn(Cc2ccc(Cn3ccccc3=O)cc2)cc1C(=O)NCc1c(C#N)ccc(OC)c1F,"male Sprague-Dawley rat, plasma","oral, 10 mg/kg",360 ng/mL
Cc1c(-c2ccccc2)cccc1N1C(=O)c2cc(CN[C@H](C(=O)O)C(C)O)c(OCc3cccc(C#N)c3)cc2C1=O (some centres unmarked),"Sprague-Dawley rat, plasma","intravenous, 5 mg/kg",4350 ng/mL
COc1nc(-c2cc(C)c(N[C@@H](C)c3cc(F)cc(F)c3)nn2)ccc1-n1cnc(C)c1,"male Sprague-Dawley rat, plasma","intravenous, 1 mg/kg, single dose",3570 ng/mL
CCc1nc(C(N)=O)c(Nc2ccc(N3CCC(N4CCN(C)CC4)CC3)c(OC)c2)nc1NC1CCOCC1,"male Sprague-Dawley rat, plasma","oral, 10 mg/kg",341 ng/mL
COc1cc(/C=C/C(=O)CC(=O)/C=C/c2ccc(O)c(OC)c2)ccc1O,"male Sprague-Dawley rat, plasma","oral, 100 mg/kg",5.99 ng/mL
COc1ccc2c(=O)n(C)c(-c3ccccc3)nc2c1,"male Sprague-Dawley rat, plasma","intravenous, 2 mg/kg",2130 ng/mL
N#Cc1[nH]nnc1-c1cccc(-c2cc(F)cc(C(F)(F)F)c2)c1,"male Sprague-Dawley rat, plasma","oral, 10 mg/kg",5750 ng/mL
C=CC(=O)N1CC2CC(n3nc(-c4ccc(C(=O)Nc5ccccn5)cc4)c4c(N)ncnc43)CC2C1 (centres unmarked),"male Wistar rat, plasma","oral, 100 mg/kg",2880 ng/mL
N#Cc1[nH]nnc1-c1csc(-c2ccc(Cl)cc2)n1,"male Sprague-Dawley rat, plasma","oral, 10 mg/kg",5230 ng/mL
COc1ccc2c(Cc3ccccc3F)c3n(c(=O)c2c1OC)CCc1cc2c(cc1-3)OCO2,"rat, plasma","oral, 5 mg/kg",310 ng/mL
